Compound activity (PubChem)
Hits are enriched below; roughly 3.8% of the tested compounds scored in any of these assays.
ARNT-TACC3 inh: ARNT/TACC3 interaction disruption; Q9Y6A5; inhibition, % at 9.99 µM; 0.66% of 390,000 active; AlphaScreen His-ARNT PAS-B/GST-TACC3 binding, luminescence; TACC3 fragment carries E629A point mutation;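 active = mean inhibition of replicates at least 50% and at least half of replicates each reaching 50%; inconclusive = half or more replicates reach 50% but mean below 50%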;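 also: 0% = complete ARNT plus TACC3 wells and 100% = ARNT alone without TACC3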
XiGFP reactiv: X-chromosome reactivation activator | activation, % at 7.58 µM | 0.055% of 360,000 active | XiGFP mouse fibroblasts, % GFP-positive cells imaging, 3 d; cells co-treated with 5-aza-dC sensitizer; scaled so ellipticine positive control = 100%;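 active = mean normalized replicate activation at least 10% and every replicate at or above 10%; inconclusive = only one of the two criteria met; inactive = mean below 10% and not all replicates reach 10%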;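 also: 0% = median of on-plate neutral control wells and 100% = ellipticine 6 µM median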
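material = 68-5-11 XiGFP fibroblast line | medium = DMEM plus 5-aza-dC sensitizer | schedule = 3 days compound exposure | benchmarks = positive control ellipticine, 6 µM final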
FGF22 binding: FGF22 (human) thermal shift binding | recombinant FGF22 thermal shift, SYPRO orange fluorescence; percent of sucrose octasulfate shift, DMSO zero | Q9HCT0 | 1.5% of 340,000 active | activity (Tm shift, normalised), % at 9.99 µM;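 active = mean Tm shift, scaled 0 neutral to 100 positive control, at about 1.3% or above, every replicate too, limit read from the data; inconclusive = no clear call, values can overlap the other calls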
Target sequence (Q9HCT0 whole entry, looked up): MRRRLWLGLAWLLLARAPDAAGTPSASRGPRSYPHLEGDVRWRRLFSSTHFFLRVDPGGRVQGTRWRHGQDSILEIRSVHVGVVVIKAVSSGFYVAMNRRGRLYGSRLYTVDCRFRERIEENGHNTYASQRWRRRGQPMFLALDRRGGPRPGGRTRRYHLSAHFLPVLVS
FN deposition inh: fibronectin deposition inhibition. AH1F fibroblasts, Alexa488-fibronectin deposition fluorescence, overnight. inhibition, % at 12.6 µM. 0.086% of 350,000 active. AID 743247;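 active = mean inhibition across replicates of 30% or more, regardless of how many single replicates reach that level; inconclusive = mean under 30% yet at least half of replicates reach 30%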;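 also: positive control wells lacked labelled fibronectin entirely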
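Measured by – fluorescence 485/525 nm · System – AH1F fibroblast monolayer, labelled fibronectin deposition · Amount – 10000 cells per well · Buffer or medium – serum-reduced DMEM (2% serum) · Doses – single dose, pinned · Also added – fluorescent fibronectin at 24 nM final · Schedule – 1 h cell attachment, overnight exposure to compound and label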
DENV2 CPE: inhibitors of DENV2 cytopathic effect; DENV2-infected cells, cytopathic effect rescue, plate reader; CPE inhibition, % at 9.99 µM; 1.7% of 350,000 active; in the data active = CPE inhibition above about 20%, passing the limit was not always enough; inconclusive = no clear call, values can overlap the other calls; tested in BHK-21 cells;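 also: 0% = median of neutral control wells and 100% = median of positive control wells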
SIRT5 inh: inhibitors of human sirtuin-5 desuccinylase. Q9NXA8. Purified SirT5, succinyl-peptide AMC, trypsin-coupled fluorescence. inhibition, % at 15 µM. 1.1% of 330,000 active; in the data active = inhibition above about 15%; inconclusive = no clear call, values can overlap the other calls
Target sequence (Q9NXA8 whole entry, looked up): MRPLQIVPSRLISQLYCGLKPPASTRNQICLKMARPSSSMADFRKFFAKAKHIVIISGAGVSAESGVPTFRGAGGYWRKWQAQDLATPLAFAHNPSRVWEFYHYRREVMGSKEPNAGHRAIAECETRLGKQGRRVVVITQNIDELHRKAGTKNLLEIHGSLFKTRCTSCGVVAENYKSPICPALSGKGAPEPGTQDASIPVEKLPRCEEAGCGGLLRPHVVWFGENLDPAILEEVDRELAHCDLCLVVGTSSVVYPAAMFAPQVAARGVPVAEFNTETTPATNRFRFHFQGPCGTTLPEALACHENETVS
The depositor's hits bear a star; ? = inconclusive; . = not tested or not shown.

SMILES	ARNT-TACC3 inh	XiGFP reactiv	FGF22 binding	FN deposition inh	DENV2 CPE	SIRT5 inh
C[C@@H]1CN([C@@H](C)CO)C(=O)Cc2cc(NC(=O)Cc3ccccc3)ccc2O[C@@H]1CN(C)Cc1ccccc1	10	0	0	.	-6	-2
CCNC(=O)C[C@H]1CC[C@H]2[C@H](COc3ccc(NC(=O)Nc4ccccc4F)cc3C(=O)N2C)O1	-16	0	0	3	?	0
Cc1ccc(S(=O)(=O)NNC(=O)c2c(O)c3ccccc3[nH]c2=O)cc1	-3	0	0	5	1	17*
O=C(CSCC(=O)NN=Cc1ccccc1O)NN=Cc1ccccc1O	.	0	1	5	-5	-1
COc1ccc(CCCc2nnc(SCc3nc4ccccc4c(=O)[nH]3)n2C)cc1C	-4	0	43*	3	-4	-1
C/C=C/c1ccc([C@H]2[C@H]3CN(S(=O)(=O)c4cccc(F)c4)CC(=O)N3[C@H]2CO)cc1	.	0	.	.	30*	2
C[C@@H]1CCCCO[C@H](CN(C)C(=O)Nc2ccccc2)[C@H](C)CN([C@@H](C)CO)C(=O)c2cc(NS(=O)(=O)c3cn(C)cn3)ccc2O1	-4	0	0	2	-5	0
C[C@@H]1CCCCO[C@H](CN(C)C(=O)Nc2ccc(F)cc2)[C@@H](C)CN([C@H](C)CO)C(=O)c2cc(NC(=O)Nc3ccccc3)ccc2O1	-9	0	0	9	-7	-1
C[C@@H]1CCCCO[C@@H](CN(C)S(=O)(=O)c2ccccc2)[C@@H](C)CN([C@H](C)CO)C(=O)c2cc(NC(=O)Nc3ccccc3)ccc2O1	-5	0	0	2	65*	3
O=C(NC[C@@H]1[C@@H](c2ccccc2)[C@@H](CO)N1C(=O)Cc1cccnc1)C1CC1	4	0	-1	1	3	17*
CC(C)OC(=O)c1ccc(NC(=O)c2ccco2)cc1	4	.	.	.	.	.
Cc1noc(C)c1NC(=O)N[C@@H]1C=C[C@@H](CC(=O)NCCCN(C)C)O[C@@H]1CO	.	0	.	7	.	.
COCC#Cc1ccc([C@@H]2[C@@H](CO)N3CCCCN(Cc4cncnc4)C[C@@H]23)cc1	-1	0	0	.	-12	-2
COc1ccccc1-c1ccc2c(c1)O[C@@H](CN(C)CC1CCOCC1)[C@H](C)CN([C@H](C)CO)S2(=O)=O	-2	0	0	-8	-1	16*
CS(=O)(=O)c1ccccc1-c1nnc(NC(=O)Cc2ccccc2)o1	62*	0	0	0	-3	0
CC(/C=C/c1ccco1)=N/NC(=O)c1ccc(C)nc1	7	0	0	-2	8	.
NC(=NCCc1ccccc1)NS(=O)(=O)c1cccs1	.	0	43*	-6	.	-6
COc1ccc(S(=O)(=O)N(C)C[C@@H]2OCCCC[C@@H](C)Oc3ccc(NS(=O)(=O)c4ccc(F)cc4)cc3C(=O)N([C@@H](C)CO)C[C@@H]2C)cc1	-9	0	1	-2	.	20*
CC(C)[C@@H]1C(=O)N[C@@H](c2ccccc2)CC=CC[C@H](C)Oc2ccccc2C(=O)N1C (mixture of isomers)	.	0	.	3	.	.
CC(=O)Nc1ccc2c(c1)C(=O)N(C)[C@H]1CC[C@H](CC(=O)Nc3cccc(C(C)C)c3)O[C@@H]1CO2	-11	0	0	-4	108*	-2
CC(C)(C)S(=O)N1Cc2cc(=O)n(Cc3ccccc3)c(CCO)c2[C@H]1CCO (some centres not stated)	-4	0	0	11	3	26*
CCCNC(=O)Nc1ccc2c(c1)C(=O)N(C)C[C@@H](OC)[C@@H](C)CN(Cc1cccnc1)[C@@H](C)CO2	-4	0	0	-9	-1	1
CC1CCN(C(=O)COC(=O)CNC(=O)c2ccccc2F)CC1	-3	0	0	-6	69*	-3
CCCCSc1nnc(-c2ccccc2NC(C)=O)c(=O)[nH]1	-9	0	43*	3	-4	-3
NC(=O)C1CCCN(Cc2ccc3ccccc3c2)C1 (configuration not stated)	-4	0	0	-1	12	3
SMILES	ARNT-TACC3 inh	XiGFP reactiv	FGF22 binding	FN deposition inh	DENV2 CPE	SIRT5 inh
C[C@@H]1CN([C@H](C)CO)S(=O)(=O)c2ccc(-c3cccc(C(=O)N(C)C)c3)cc2O[C@H]1CN(C)C(=O)Cc1ccccn1	2	7	0	-17	-6	-2
C[C@@H]1CN([C@H](C)CO)C(=O)Cc2cc(NS(=O)(=O)c3ccc(Cl)cc3)ccc2O[C@H]1CN(C)Cc1ccc(C(=O)Nc2ccccc2N)cc1	.	0	0	.	71*	3
Cc1ccc(S(=O)(=O)Nc2ccc3c(c2)C(=O)N([C@H](C)CO)C[C@H](C)[C@@H](CN(C)S(C)(=O)=O)OCCCC[C@H](C)O3)cc1	-2	0	0	6	57*	2
O=C(C[C@H]1CC[C@H]2[C@@H](COC[C@H](O)CN2C(=O)c2ccccc2F)O1)NCc1ccc(F)cc1	-10	0	0	2	-8	-2
O=C(NC1CCCCC1)N1CC2(C1)[C@@H](c1ccccc1)[C@@H](CO)N2CC1CC1	.	0	.	-1	-10	1
COc1ccc(NC(=O)/C(C#N)=C/c2c(C)nn(-c3ccc(F)cc3)c2Cl)cc1OC	1	0	0	3	-5	-1
Cc1noc(C)c1S(=O)(=O)Nc1ccc2c(c1)CC(=O)N([C@H](C)CO)C[C@H](C)[C@@H](CN(C)C(=O)Nc1ccc(F)cc1)O2	6	0	0	-9	-3	-5
C[C@@H](NC(=O)C[C@@H]1CC[C@H]2[C@H](COc3ccc(NC(=O)C4CCOCC4)cc3C(=O)N2C)O1)c1ccccc1	1	0	0	2	1	-3
CCC(=O)Nc1ccc2c(c1)C(=O)N(C)C[C@H](OC)[C@H](C)CN(C(=O)CC)[C@H](C)CO2	3	0	-1	7	-3	-1
O=C(c1ccncc1)N1CCCCN2[C@@H](CO)[C@H](c3ccc(C#Cc4ccccn4)cc3)[C@@H]2C1	5	0	0	.	.	.
C[C@H](CO)N1C[C@H](C)[C@@H](CN(C)Cc2ccncc2)OCCCC[C@H](C)Oc2ccc(NS(C)(=O)=O)cc2C1=O	-7	0	0	.	?	-4
CC(C)CCN1CCN(CC(c2ccccc2)c2ccccc2)CC1CCO (configuration not stated)	3	0	43*	.	-5	0
C[C@@H]1CCCCO[C@H](CN(C)Cc2ccc(C(F)(F)F)cc2)[C@@H](C)CN([C@H](C)CO)C(=O)c2cc(NC(=O)c3ccccc3)ccc2O1	-6	-1	0	.	12	5
COc1ccc(NC(=O)N(C)C[C@@H]2Oc3ccc(NC(=O)NC(C)C)cc3C(=O)N([C@@H](C)CO)C[C@@H]2C)cc1	-6	0	0	.	-10	3
COC(=O)[C@@]12C[C@@H](CC(=O)NCc3ccccc3)C(=O)N(Cc3cccc4ccccc34)C1=CCC(C)(C)C2	.	0	20*	-3	-5	2
